In the library only some 1.1% were active in any assay of this set; here they are far more common.
hK5 inh: inhibitors of human kallikrein 5; 0.59% of 210,000 active; recombinant hK5, fluorogenic AMC substrate cleavage; Q9Y337; AID 873; inhibition, % at 5 µM;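 active = inhibition of 40% or more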
Target sequence (Q9Y337 67-293 limits assumed): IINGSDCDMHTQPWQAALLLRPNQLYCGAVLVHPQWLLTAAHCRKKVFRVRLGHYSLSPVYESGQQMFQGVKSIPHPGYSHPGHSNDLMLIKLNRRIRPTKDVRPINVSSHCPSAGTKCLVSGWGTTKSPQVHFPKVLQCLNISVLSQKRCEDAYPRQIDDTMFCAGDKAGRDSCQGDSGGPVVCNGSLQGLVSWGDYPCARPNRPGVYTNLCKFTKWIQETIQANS
thrombin 1536: inhibitors of human thrombin; alpha-thrombin, Boc-VPR-AMC fluorogenic substrate cleavage; inhibition, % at 5 µM; 0.26% of 220,000 active; P00734;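 active = inhibition at or above 40%; inactive = inhibition below 40%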
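Material: Human alpha-thrombin protein | Buffer or medium: pH 7.5 Tris-saline with Tween 20 | Reagent: Boc-VPR-AMC substrate, 15 µM final | Schedule: Reaction at ambient temperature | Detection: AMC fluorescence at 355 nm excitation and 460 nm emission | Evaluation: Percent inhibition scaled between no-compound controls and no-enzyme blanks | Controls: no-compound enzyme wells and no-enzyme blanks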
FXIIa inh: factor XIIa (human) inhibition; P00748; purified FXIIa, Boc-QGR-AMC fluorogenic substrate, 2 h; inhibition, % at 5 µM; 0.3% of 220,000 active; in the data active = inhibition above about 40%
FXIa inh 1536: factor XIa (human) inhibition | P03951 | purified FXIa, Boc-Glu-Ala-Arg-AMC fluorogenic substrate | inhibition, % at 5 µM | 0.14% of 220,000 active;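 active = inhibition of at least 40%; inactive = inhibition below 40%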;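 note: fluorescence of freed AMC excited at 355 nm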
Furin inhibitor: human furin inhibition | inhibition, % at 20 µM or 30 µM | purified furin, fluorogenic substrate cleavage | 0.061% of 220,000 active | P09958; in the data active = inhibition above about 25%
Of the large screens only hits and unclear results are named; the others gave an inactive call; ! = not active in a repeat.

CC(NC(=O)c1ccc2c(c1)OCO2)C(c1cccs1)N1CCN(c2ccccc2)CC1 (stereo not given)	none
CNC(=O)C1CC(=O)N(CCc2ccc(OC)cc2)C(=Nc2ccc(OC)cc2)S1 (stereo not given)	Furin inhibitor 27
CCOC(=O)/C=c1\s/c(=C\c2sccc2C)c(=O)n1CC(=O)NCc1ccc(C)cc1	none (no result: hK5 inh)
CC(C(=O)O)n1cc(Cl)cn1 (stereo not given)	hK5 inh 50.9
Cc1cc(-n2ccnc2)n2c(nc3ccccc32)c1C#N	FXIIa inh 106
CSc1nsc2nc(=O)c(/C=C3\C(C)=Nc4ccc(C)cc43)c(N)n12	FXIIa inh 42
COc1ccc(OCCCc2c(C)n[nH]c2C)cc1	hK5 inh 54.7
CCOCCCn1cnc2c(c1=O)c1nc3ccccc3nc1n2-c1ccccc1	FXIIa inh 54
COc1ccccc1NC(=S)N/N=C1\CC(C)(C)Oc2ccc(O)cc21	hK5 inh 57
Cc1n[nH]c(C)c1CCC(=O)N/N=C/c1c[nH]c2ccccc12	hK5 inh 58, FXIa inh 1536 48
Cn1cc(C=O)c2cc(F)ccc21	none
CCN(CC)S(=O)(=O)c1ccc(C(=O)NCc2n[nH]c(=S)n2-c2ccc(Cl)c(Cl)c2)cc1	none
CCNC(=O)n1cc(-n2cncn2)c(-c2ccc(Cl)cc2)n1	none
CCC(=O)NC(=S)Nc1cccc(NC(=O)c2ccccc2)c1	thrombin 1536 40
CC(NC(=O)c1ccc(C(C)(C)C)cc1)C(=O)O (stereo not given)	none
CN(C)N=Nc1ccc(S(N)(=O)=O)cc1	none
COc1cccc(C(=O)Nc2sc3c(c2C#N)CCN(C(C)=O)C3)c1	hK5 inh 42
O=C(Nc1cccc(Cn2cccn2)c1)c1cc2c(s1)CCCC2	Furin inhibitor 25.7
Cc1ccccc1CN1CCc2c(OCC(=O)N3CCCc4ccccc43)cccc2C1=O	hK5 inh 53.3
Clc1cccc(Cl)c1CSc1nnc([C@@H]2CCCN2)o1	none
CCCc1cc(-n2ccnc2)n2c(nc3ccccc32)c1C#N	none
CCCOc1ccc(C(=O)NC(C)C(=O)O)cc1 (stereo not given)	FXIIa inh 40.0
O=Cc1cn(-c2ccc(F)cc2)c2ccccc12	hK5 inh 42
O=C(COc1ccccc1)NCC(=O)Nc1cccc(S(=O)(=O)NC2=NCCC2)c1	none (no result: thrombin 1536)
COc1ccc(NC(NC(=O)c2cccnc2)C(Cl)(Cl)Cl)cc1 (stereo not given)	FXIIa inh 55
O=C(NCc1ccccn1)c1ccc(CNS(=O)(=O)c2ccc(F)cc2)cc1	none
Cc1cc(C)n(C(=O)CNc2cccc(Cl)c2C)n1	hK5 inh 46, FXIIa inh 44
CCN(CC)C(=O)c1cn(CCC#N)nc1-c1ccc(F)cc1	none
CC(C)OC(=O)c1cccc(NC(=O)CSc2nnc(N)s2)c1	FXIIa inh 103
COc1cccc(NC(=S)Nc2ccc(Br)cc2Cl)c1	thrombin 1536 51.5, FXIIa inh 40.5
CCc1ccc(NC(=O)COC(=O)CCc2nc3cc(S(=O)(=O)N(CC)CC)ccc3n2C)cc1	hK5 inh 57.6
O=C(COC(=O)c1c2ccccc2cc2ccccc12)Nc1ncc(C(F)(F)F)cc1Cl	hK5 inh 59
COc1ccc(S(=O)(=O)N2C(=O)/C(=C3\SC(N)=NC3=O)c3ccccc32)cc1	none
CCOC(=O)c1c(N)nn(C(C)=O)c1-c1ccccc1	hK5 inh 86.1
COC(=O)c1ccc(NC(=O)CO/N=C2\CCCc3nonc32)cc1	none (no result: thrombin 1536)
CCC(=O)C1=C(N2CCCC2)CC(C)(C)CC1=O	hK5 inh 47
Cc1ccc(NC(=O)/C(CN(C)C)=N\O)cc1	FXIIa inh 42
CCCCNC(=O)C1CC(c2ccc(C(F)(F)F)cc2)=NO1 (stereo not given)	none
C=CCNC(=O)c1ccc(S(=O)(=O)CC)c(Cl)c1Cl	none
Cc1ccc(SCC(=O)NN2C(=O)c3ccccc3C2=O)cc1	none
Cc1csc(NC(=O)c2cccn2C)n1	none
CCOC(=O)c1cnn(-c2ncnc3sc4c(c23)CCC4)c1N	thrombin 1536 49.5
COc1cccc(NC(=O)COc2ccc(S(=O)(=O)NC(C)C)cc2)c1	hK5 inh 51
Cc1c(N=C/C=C2/N(C)c3ccccc3C2(C)C)c(=O)n(-c2ccccc2)n1C	Furin inhibitor 26
Nc1nc(SCn2nnc3ccccc3c2=O)n[nH]1	FXIIa inh 40
CCSc1nnc(NC(=O)Cn2cnc3c2c(=O)n(C)c(=O)n3C)s1	none (no result: FXIIa inh)
COC(=O)c1c(NC(=O)c2c(-c3ccccc3Cl)noc2C)sc2c1CCC2	FXIIa inh 41
C=CCNC(=O)CN(c1ccc(F)cc1)S(=O)(=O)c1ccc(OC)cc1	FXIIa inh 54
CC(C)Cn1c2c(c(O)c(C(=O)Nc3nccs3)c1=O)CCCC2	none
CCOC(=O)N1CCN(C(=O)c2ccc3c(=O)n(Cc4ccc(OC)cc4)c(=S)[nH]c3c2)CC1	hK5 inh 48
Clc1cccc2c1CCN(Cc1nc(-c3cnccn3)no1)C2	none
CCOCCCn1cnc2c(c1=O)c1nc3ccccc3nc1n2-c1ccc(C)cc1	none
O=C(O)c1cccc(N2CCCC2)c1	hK5 inh 128
O=C(CCN1C(=O)C2C3CCC(C3)C2C1=O)OCC(=O)c1cccc([N+](=O)[O-])c1 (stereo not given)	none
Cn1nccc1C(=O)Oc1ccc(/C=N/NC(=O)c2ccccc2O)cc1	none
Cc1c(NC(=O)NCc2ccccc2)c(=O)n(-c2ccccc2)n1C	none
O=C(/C=C/c1cccc(Cl)c1)NCc1ccccc1	none
O=C(COC(=O)CCc1ccc(S(=O)(=O)N2CCOCC2)cc1)NC1CCCCCC1	none
CCOC(=O)c1c(O)c2cc(Cl)ccc2n(CC)c1=O	FXIIa inh 50.3
Cc1c(Cl)cnc(NC(=O)COC(=O)CCC(=O)c2cccs2)c1Cl	thrombin 1536 55.1
Cc1ccc(O)c(-c2cc(-c3ccccc3C)[nH]n2)c1	hK5 inh 50.5
CC(C)c1nc(SCc2c(F)cccc2Cl)c2c(=O)n(C)c(=O)n(C)c2n1	hK5 inh 65
CCCCCc1nnc(NC(=O)C2CCCO2)s1 (stereo not given)	Furin inhibitor 34.1
Cc1nc(SCn2nnc3ccccc3c2=O)nc(C)c1C	none
COc1cc(C(=O)Nc2ccc3c(c2)OCCO3)ccc1OC(F)F	none
CCC(Sc1ncccc1C(=O)O)C(=O)N1CCCC1 (stereo not given)	Furin inhibitor 28
Cc1cnc(NC(=O)c2cccc(S(=O)(=O)N3CC(C)OC(C)C3)c2)s1 (stereo not given)	none
CC1CC(C)CN(S(=O)(=O)c2ccc(C(=O)N3CCN(c4ccccc4)CC3)cc2)C1 (stereo not given)	hK5 inh 40.0

Assay outcomes (PubChem)
